Results on three compounds are retold here after ChEMBL document CHEMBL3804806, “Synthesis of (Z)-1-(1,3-diphenyl-1H-pyrazol-4-yl)-3-(phenylamino)prop-2-en-1-one derivatives as potential anticancer and apoptosis inducing agents” (Eur J Med Chem, 2016).

Structures are written as SMILES. The source made the active and inactive calls. No cut-off for these calls is given here.

Data set [1] concerns A549. Nature of the data set: Induction of apoptosis in human A549 cells assessed as loss in mitochondrial membrane potential at antiproliferative IC50 after 24 hrs by rhodamine 123 staining based spectrofluorometry relative to control. It counts as functional. An outline of the steps: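 A549 cells plated at 5×10^5 cells/mL, adhered overnight, then 24 h at IC50. Harvested and incubated with rhodamine-123 (10 µg/mL) in PBS 30 min at room temp, washed. Fluorescence read by spectrofluorometer, ex 480/em 530 nm, vs untreated cells. Mean ± SD of three independent experiments, each in triplicate.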

The nature of data set [2]: Selectivity ratio of IC50 for human HaCaT cells to IC50 for human A549 cells. It counts as ADME, cell-based. Conditions: HaCaT cells versus A549 cells, read-out: Ratio IC50. In outline:
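Ratio built from MTT IC50s: 48 h exposure, absorbance 570 minus 630 nm, inhibition relative to DMSO vehicle, probit-fitted IC50 for HaCaT keratinocytes and A549 cells. Three independent experiments, quadruplicate wells.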

Data set [3] concerns A549. Kind of data set: Antiproliferative activity against human A549 cells after 48 hrs by MTT assay. It counts as functional, cell-based. The following applies: A549, 48 h. An outline of the steps:
(§1)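 Cells seeded at 3,000-5,000/well by doubling time and grown 24 h (37 °C, 5% CO2). HT-29/U87MG kept in DMEM + 10% FBS; A549/PC-3/HaCaT in RPMI-1640 + 10% FBS. Compounds for 48 h, then MTT 4 h, formazan dissolved in DMSO, A570 minus A630. % inhibition vs DMSO-treated cells; IC50 by probit. Three independent experiments in quadruplicate; mean ± SD.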
Background: Tetrazolium assays rely on reduction of a dye to a coloured formazan, in cell work by metabolically active cells.

Data set [4] relates to A549. Nature of the data set: Induction of apoptosis in human A549 cells assessed as chromatin condensation at antiproliferative IC50 after 24 hrs by Hoechst 33242 staining based confocal microscopic analysis. It is filed as functional, cell-based. In outline:
(§2)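 A549 cells (1x10⁶/well) on coverslips exposed 24 h at IC50, then fixed in 4% paraformaldehyde 10 min at 4 °C. Stained with Hoechst 33242 (5 μg/mL) 20 min at room temp. Nuclear morphology examined by confocal microscopy, excitation 350/emission 460 nm, 20X.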

Data set [5] in a line: Antiproliferative activity against human U87MG cells after 48 hrs by MTT assay. It counts as functional, cell-based, U-87MG ATCC. Conditions: U-87 MG. In outline:
as §1

In data set [6] the test system is HT-29. Kind of data set: Antiproliferative activity against human HT-29 cells after 48 hrs by MTT assay. It is filed as functional, cell-based. Conditions: HT-29, 48 h. An outline of the steps: as §1
The test system of data set [7] is A549. Nature of the data set: Induction of apoptosis in human A549 cells assessed as nuclear fragmentation at antiproliferative IC50 after 24 hrs by Hoechst 33242 staining based confocal microscopic analysis. It is filed as functional, cell-based. In outline:
as §2

The subject of data set [8] is A549. Kind of data set: Anti-migratory activity in human A549 cells assessed as disruption of actin fibre assembly after 12 hrs by rhodamine phalloidin/Hoechst 33242 staining based confocal microscopic analysis. It is filed as functional, cell-based. An outline of the steps:
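A549 cells (1x10⁶/well) grown on coverslips 24 h, then exposed to compounds 12 h. Washed, fixed in 4% paraformaldehyde in PBS, stained with rhodamine-phalloidin (F-actin) and Hoechst 33242 (nuclei), mounted in anti-fade. Examined by confocal microscopy, 20X objective.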

In data set [9] the test system is A549. Kind of data set: Anti-migratory activity in human A549 cells at antiproliferative IC50 after 24 to 48 hrs by wound healing assay. It counts as functional, cell-based.
In data set [10] the test system is A549. Kind of data set: Cell cycle arrest in human A549 cells assessed as accumulation at G2/M phase at antiproliferative IC50 after 24 hrs by propidium iodide staining based flow cytometry (reference value: 27.2%). It is filed as functional.
Data set [11] has as its system A549. Nature of the data set: Induction of apoptosis in human A549 cells assessed as intracellular ROS level at antiproliferative IC50 after 24 hrs by DCFDA staining based fluorescence microscopic analysis relative to control. It is filed as functional.
A short description of data set [12]: Antiproliferative activity against human PC3 cells after 48 hrs by MTT assay. It counts as functional, cell-based. Conditions: PC-3, 48 h. In outline:
as §1

Data set [13] concerns HaCaT. Kind of data set: Antiproliferative activity against human HaCaT cells after 48 hrs by MTT assay. It is filed as cell-based. An outline of the steps:
as §1

Broadly, the IC50 is the concentration at which inhibition is half-maximal. A higher IC50 goes with lower potency.

With `COc1ccc(-c2nn(-c3ccccc3)cc2C(=O)/C=C\Nc2ccc(O)cc2)cc1`, the Activity was 43.5% in [1] and 43.1% in data set [10]. Further, the selectivity ratio in data set [2] came to 10. For the same compound, the IC50 in data set [3] was 2770 nM; in data set [5], 3730 nM; in data set [6], 2460 nM; in data set [12] it was 1980 nM; in data set [13], 34600 nM. Moreover, the outcome in data set [4], in data set [7], in data set [8] and in data set [9] was Active. In addition, the “fold change (FC)” value in data set [11] is recorded as 2.1.

Turning to `O=C(/C=C\Nc1ccc(O)cc1)c1cn(-c2ccccc2)nc1-c1ccc(Cl)cc1`, the Activity is 45.8% in [1] and 49.2% in data set [10]. In addition, the selectivity ratio in [2] came to 10. In addition, the 50% inhibitory concentration (IC50) worked out at 1910 nM in data set [3]; 1500 nM in data set [5]; 2500 nM in data set [6]; 4430 nM in [12]; 22600 nM in data set [13]. Also, the outcome in data set [4], in [7], in data set [8] and in data set [9] was Active. Further, the “fold change (FC)” value in data set [11] was found to be 2.1.

In the case of `O=C(/C=C\Nc1ccc(O)cc1)c1cn(-c2ccccc2)nc1-c1ccc(F)cc1`, the Activity is listed as 30% in data set [1] and 41% in data set [10]. For the same compound, the selectivity ratio in data set [2] was determined as 10. The IC50 in data set [3] stood at 1500 nM; in data set [5], 4700 nM; in [6] it was 1900 nM; in data set [12] it was 2600 nM; in data set [13], 16300 nM. In addition, the result in [4], in data set [7], in data set [8] and in [9] was Active. For the same compound, the “fold change (FC)” value in data set [11] turned out to be 2.1.
